Active and inactive are the calls of the source. No cut-off for these calls is given here.
Key:
PC-3 = test: Cytotoxicity against human PC3 cells after 72 hrs by MTT assay; assay type: functional, cell-based; details: PC-3, 72 h
In short: (§1)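 Cells plated at 10,000 to 40,000 cells/mL, depending on cell type, and incubated 24 h before treatment. Growth was read after 72 h culture with or without compound. MTT reduction to formazan by living cells was read by spectrophotometry at 570 nm with a 630 nm reference. IC50 growth inhibitory concentrations were derived. NHDF and Wi38 are normal human fibroblasts.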

A549 = test: Cytotoxicity against human A549 cells after 72 hrs by MTT assay; assay type: functional, cell-based; details: A549, 72 h; in short: as §1
[1] = Cytotoxicity against human U373 cells after 72 hrs by MTT assay; assay type: functional, cell-based, U-373MG ATCC; details: U373 MG; in short: as §1
NHDF = test: Cytotoxicity against human NHDF cells after 72 hrs by MTT assay; assay type: cell-based; in short: as §1
[2] = Cytotoxicity against human WI38 cells after 72 hrs by MTT assay; assay type: cell-based; details: wi-38, 72 h; in short: as §1
U-373MG ATCC = test: Cytotoxicity against human apoptosis-resistant U373 cells at 5 uM after 2 hrs by computer-assisted phase contrast microscopy; assay type: functional, cell-based
In short: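 U373 glioblastoma cells were cultured with or without 5 μM compound. Morphology was followed by quantitative computer-assisted phase-contrast videomicroscopy at 100x and 400x magnification over about 2 h after compound addition, to tell cytotoxic from cytostatic effects.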

| Structure (SMILES) | IC50 (PC-3) [µM] | IC50 (A549) [µM] | IC50 [1] [µM] | Activity (NHDF) | Activity [2] | Activity (U-373MG ATCC) |
| --- | --- | --- | --- | --- | --- | --- |
| COc1ccc(-c2c[nH]c3c2C2=NCCc4cn(S(=O)(=O)c5ccc(C)cc5)c(c42)C3=O)cc1 | > 100 | 15.4 | 57.4 |  |  |  |
| COc1ccc(C2CNC3=C2C(=O)c2c(ccn2S(=O)(=O)c2ccc(C)cc2)C3=O)cc1 (stereo unspecified) | 33.7 | 52.4 | 51.9 |  |  |  |
| COc1ccc(-c2c[nH]c3c2C(=O)c2c4c(cn2S(=O)(=O)c2ccc(C)cc2)CCN=C34)cc1 | > 100 | 3.1 | 41.4 |  |  |  |
| COc1ccc(C2C=NC3=C2C(=O)c2cc[nH]c2C3=O)cc1 (stereo unspecified) | > 100 | 7.8 | 7.6 |  |  |  |
| COc1ccc(-c2c[nH]c3c2-c2nccc4c[nH]c(c24)C3=O)cc1 | 88.8 | 80.6 | 97.8 |  |  |  |
| COc1ccc(-c2c[nH]c3c2C(=O)c2[nH]cc4ccnc-3c24)cc1 | > 100 | > 100 | > 100 |  |  |  |
| COc1ccc(-c2c[nH]c3c2C(=O)c2c(ccn2S(=O)(=O)c2ccc(C)cc2)C3=O)cc1 | 48.2 | 41.3 | 48.2 |  |  |  |
| COc1ccc(-c2c[nH]c3c2C(=O)c2c(c(CCN)cn2S(=O)(=O)c2ccc(C)cc2)C3=O)cc1 | 31.3 | 11.2 | 8.5 | Non-toxic | Non-toxic |  |
| COc1ccc(-c2c[nH]c3c2C(=O)c2[nH]cc4c2C3=NCC4)cc1 | 55.7 | 38.1 | 4.1 |  |  |  |
| COc1ccc(-c2c[nH]c3c2C(=O)c2c(CCN)cn(S(=O)(=O)c4ccc(C)cc4)c2C3=O)cc1 | 4.2 | 4.1 | 3.2 | Toxic | Toxic | Active |
| COc1ccc(-c2c[nH]c3c2C(=O)c2ccn(S(=O)(=O)c4ccc(C)cc4)c2C3=O)cc1 | 24.6 | 77.6 | > 100 |  |  |  |
| COc1ccc(-c2c[nH]c3c2C(=O)c2[nH]ccc2C3=O)cc1 | > 100 | > 100 | > 100 |  |  |  |
| O=C1c2cc[nH]c2C(=O)c2c(-c3ccc(O)cc3)c[nH]c21 | > 100 | 74.5 | 37 |  |  |  |
| COc1ccc(-c2c[nH]c3c2C2=NCCc4c[nH]c(c42)C3=O)cc1 | > 100 | > 100 | > 100 |  |  |  |
| COc1ccc(C2CNC3=C2C2=NCCc4cn(S(=O)(=O)c5ccc(C)cc5)c(c42)C3=O)cc1 (stereo unspecified) | 20.5 | 9.7 | 18.3 |  |  |  |
| COc1ccc(C2CNC3=C2C(=O)c2c4c(cn2S(=O)(=O)c2ccc(C)cc2)CCN=C34)cc1 (stereo unspecified) | 20.5 | 25.9 | 30.5 |  |  |  |
| COc1ccc(C(O)CNC2=CC(=O)c3c(ccn3S(=O)(=O)c3ccc(C)cc3)C2=O)cc1 (stereo unspecified) | 37.3 | 70.2 | 56.4 |  |  |  |
| O=C1c2[nH]cc3c2C(=NCC3)c2[nH]cc(-c3ccc(O)cc3)c21 | 63.7 | 35.2 | 62.2 |  |  |  |
| COc1ccc(C(O)CNC2=CC(=O)c3ccn(S(=O)(=O)c4ccc(C)cc4)c3C2=O)cc1 (stereo unspecified) | > 100 | > 100 | 29.2 |  |  |  |
| COc1ccc(C2CNC3=C2C(=O)c2ccn(S(=O)(=O)c4ccc(C)cc4)c2C3=O)cc1 (stereo unspecified) | 37.5 | 35.4 | 47.2 |  |  |  |
| O=C1C2=C(N=CC2c2ccc(O)cc2)C(=O)c2[nH]ccc21 (stereo unspecified) | > 100 | > 100 | > 100 |  |  |  |
| O=C1c2[nH]cc3c2C(=NCC3)c2c(-c3ccc(O)cc3)c[nH]c21 [TSITSIKAMMAMINE A] | 23 | 15.6 | 18.1 |  |  |  |
